Numbering of substitutions follows the chain as printed.
Tests used:
Conditions in all cases: stereoisomer not certain
OR2A7 (Homo sapiens) = molecular target: T1, OR2A7 (Homo sapiens) (UniProt Q96R45)
T1 sequence (whole entry): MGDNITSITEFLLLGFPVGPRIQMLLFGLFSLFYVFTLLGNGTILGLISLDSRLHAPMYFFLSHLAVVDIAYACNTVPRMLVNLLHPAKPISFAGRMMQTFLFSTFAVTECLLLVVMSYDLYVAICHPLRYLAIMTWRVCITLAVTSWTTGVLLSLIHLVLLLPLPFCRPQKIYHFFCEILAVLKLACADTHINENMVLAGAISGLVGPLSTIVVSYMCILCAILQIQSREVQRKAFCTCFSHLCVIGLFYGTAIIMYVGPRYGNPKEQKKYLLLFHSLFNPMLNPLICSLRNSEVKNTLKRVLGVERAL
How it was run: (§1)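 Whether a receptor–molecule pair is responsive (active) rests on the original authors' judgment that its measured signal was statistically different from baseline. Pairs without that judgment are non-responsive (inactive). Sources used varied assay methods, commonly transient luciferase assays in mammalian cell lines.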

OR2A12 (Homo sapiens) = molecular target: T2, OR2A12 (Homo sapiens) (UniProt Q8NGT7)
T2 sequence (whole entry): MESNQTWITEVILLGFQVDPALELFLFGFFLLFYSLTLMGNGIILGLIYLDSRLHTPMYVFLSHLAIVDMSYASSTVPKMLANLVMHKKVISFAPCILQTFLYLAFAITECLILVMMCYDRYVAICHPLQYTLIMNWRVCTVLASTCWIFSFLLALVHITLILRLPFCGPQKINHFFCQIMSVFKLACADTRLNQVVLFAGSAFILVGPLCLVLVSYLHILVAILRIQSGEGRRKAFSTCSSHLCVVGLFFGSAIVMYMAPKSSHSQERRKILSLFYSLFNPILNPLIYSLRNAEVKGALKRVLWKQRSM
How it was run: as §1

OR2A14 (Homo sapiens) = molecular target: T3, OR2A14 (Homo sapiens) (UniProt Q96R47)
T3 sequence (whole entry): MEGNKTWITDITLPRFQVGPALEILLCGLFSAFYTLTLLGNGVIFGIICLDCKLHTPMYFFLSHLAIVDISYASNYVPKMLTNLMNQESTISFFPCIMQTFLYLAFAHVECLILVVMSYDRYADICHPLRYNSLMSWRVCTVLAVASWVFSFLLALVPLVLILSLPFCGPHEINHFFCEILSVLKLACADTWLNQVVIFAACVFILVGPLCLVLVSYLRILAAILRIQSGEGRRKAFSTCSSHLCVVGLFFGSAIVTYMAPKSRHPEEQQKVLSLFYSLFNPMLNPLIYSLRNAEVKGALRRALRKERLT
How it was run: as §1

OR2A2 (Homo sapiens) = molecular target: T4, OR2A2 (Homo sapiens) (UniProt Q6IF42)
T4 sequence (whole entry): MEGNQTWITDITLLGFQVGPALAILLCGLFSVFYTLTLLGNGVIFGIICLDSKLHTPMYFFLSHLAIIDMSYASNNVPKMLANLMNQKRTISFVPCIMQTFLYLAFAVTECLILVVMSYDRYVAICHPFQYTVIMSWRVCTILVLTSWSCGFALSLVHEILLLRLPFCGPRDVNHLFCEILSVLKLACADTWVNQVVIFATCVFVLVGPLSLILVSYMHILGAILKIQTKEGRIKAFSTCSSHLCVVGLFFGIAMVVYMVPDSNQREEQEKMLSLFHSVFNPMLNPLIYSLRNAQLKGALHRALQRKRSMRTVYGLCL
How it was run: as §1

OR2A25 (Homo sapiens) = molecular target: T5, OR2A25 (Homo sapiens) (UniProt A4D2G3)
T5 sequence (whole entry): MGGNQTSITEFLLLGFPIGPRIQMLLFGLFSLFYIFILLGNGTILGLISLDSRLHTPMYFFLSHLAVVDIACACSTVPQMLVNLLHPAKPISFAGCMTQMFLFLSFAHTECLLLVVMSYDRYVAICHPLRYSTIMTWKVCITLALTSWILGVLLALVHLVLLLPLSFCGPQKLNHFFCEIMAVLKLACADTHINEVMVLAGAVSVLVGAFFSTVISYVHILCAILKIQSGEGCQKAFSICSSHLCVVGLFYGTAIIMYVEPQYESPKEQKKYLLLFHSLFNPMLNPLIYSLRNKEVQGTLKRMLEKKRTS
How it was run: as §1

OR2A4 (Homo sapiens) = molecular target: T6, OR2A4 (Homo sapiens) (UniProt O95047)
T6 sequence (whole entry): T1 sequence (whole entry) with T9R, C238R, F250V
How it was run: as §1

OR2A5 (Homo sapiens) = molecular target: T7, OR2A5 (Homo sapiens) (UniProt Q96R48)
T7 sequence (whole entry): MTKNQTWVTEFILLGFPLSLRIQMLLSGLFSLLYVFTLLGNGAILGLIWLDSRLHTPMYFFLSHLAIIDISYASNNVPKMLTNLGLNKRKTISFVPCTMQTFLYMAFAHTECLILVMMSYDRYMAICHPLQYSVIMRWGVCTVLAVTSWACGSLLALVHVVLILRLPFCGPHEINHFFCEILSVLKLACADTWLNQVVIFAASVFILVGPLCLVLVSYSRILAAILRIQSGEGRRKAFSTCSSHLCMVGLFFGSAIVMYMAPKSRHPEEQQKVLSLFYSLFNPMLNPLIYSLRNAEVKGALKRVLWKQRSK
How it was run: as §1

OR2AE1 (Homo sapiens) = molecular target: T8, OR2AE1 (Homo sapiens) (UniProt Q8NHA4)
T8 sequence (whole entry): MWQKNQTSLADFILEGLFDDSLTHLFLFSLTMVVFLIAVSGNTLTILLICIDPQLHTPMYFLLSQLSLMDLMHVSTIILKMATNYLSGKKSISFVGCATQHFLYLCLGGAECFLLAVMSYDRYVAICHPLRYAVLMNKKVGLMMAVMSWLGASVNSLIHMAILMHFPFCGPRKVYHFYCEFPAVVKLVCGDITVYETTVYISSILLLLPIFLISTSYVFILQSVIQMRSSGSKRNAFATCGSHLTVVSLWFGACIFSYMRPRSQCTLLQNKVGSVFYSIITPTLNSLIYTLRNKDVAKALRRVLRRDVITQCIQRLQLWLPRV
How it was run: as §1

OR2AG1 (Homo sapiens) = molecular target: T9, OR2AG1 (Homo sapiens) (UniProt Q9H205)
T9 sequence (whole entry): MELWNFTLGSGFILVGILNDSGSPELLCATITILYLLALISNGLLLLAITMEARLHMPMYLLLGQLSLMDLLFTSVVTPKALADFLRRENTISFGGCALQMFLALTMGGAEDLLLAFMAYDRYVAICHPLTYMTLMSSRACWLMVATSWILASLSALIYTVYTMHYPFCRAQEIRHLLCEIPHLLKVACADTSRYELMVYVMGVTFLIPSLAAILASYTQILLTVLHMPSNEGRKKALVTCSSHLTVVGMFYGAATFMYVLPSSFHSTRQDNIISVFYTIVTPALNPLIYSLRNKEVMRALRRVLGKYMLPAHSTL
How it was run: as §1

OR2AG2 (Homo sapiens) = molecular target: T10, OR2AG2 (Homo sapiens) (UniProt A6NM03)
T10 sequence (whole entry): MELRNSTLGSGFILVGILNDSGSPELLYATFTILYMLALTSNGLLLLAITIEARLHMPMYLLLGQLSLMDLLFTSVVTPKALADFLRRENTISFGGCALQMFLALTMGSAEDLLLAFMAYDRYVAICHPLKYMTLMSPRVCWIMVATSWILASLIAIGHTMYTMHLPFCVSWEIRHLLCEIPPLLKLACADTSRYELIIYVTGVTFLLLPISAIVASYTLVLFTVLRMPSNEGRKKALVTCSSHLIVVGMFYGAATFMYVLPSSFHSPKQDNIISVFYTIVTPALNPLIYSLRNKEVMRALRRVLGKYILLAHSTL
How it was run: as §1

OR2AJ1 (Homo sapiens) = molecular target: T11, OR2AJ1 (Homo sapiens) (UniProt Q8NGZ0)
T11 sequence (whole entry): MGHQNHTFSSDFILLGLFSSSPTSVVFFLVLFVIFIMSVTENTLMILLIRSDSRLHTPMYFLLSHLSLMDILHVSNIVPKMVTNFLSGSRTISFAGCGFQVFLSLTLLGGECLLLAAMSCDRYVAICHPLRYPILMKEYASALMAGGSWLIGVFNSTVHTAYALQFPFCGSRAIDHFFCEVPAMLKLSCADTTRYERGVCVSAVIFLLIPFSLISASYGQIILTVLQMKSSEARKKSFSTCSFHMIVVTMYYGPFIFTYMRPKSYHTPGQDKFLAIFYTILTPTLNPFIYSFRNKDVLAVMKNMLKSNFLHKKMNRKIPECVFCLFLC
How it was run: as §1

OR2AK2 (Homo sapiens) = molecular target: T12, OR2AK2 (Homo sapiens) (UniProt Q8NG84)
T12 sequence (whole entry): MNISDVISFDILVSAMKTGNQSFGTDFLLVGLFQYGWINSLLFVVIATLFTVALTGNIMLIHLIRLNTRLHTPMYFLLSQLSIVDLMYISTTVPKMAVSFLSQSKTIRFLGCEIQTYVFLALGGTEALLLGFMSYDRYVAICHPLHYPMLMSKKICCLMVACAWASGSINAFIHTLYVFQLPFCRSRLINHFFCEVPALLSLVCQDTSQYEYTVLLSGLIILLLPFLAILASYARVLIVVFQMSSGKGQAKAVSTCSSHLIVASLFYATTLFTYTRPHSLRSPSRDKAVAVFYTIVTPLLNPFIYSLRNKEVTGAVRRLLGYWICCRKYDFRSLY
How it was run: as §1

OR2AP1 (Homo sapiens) = molecular target: T13, OR2AP1 (Homo sapiens) (UniProt Q8NGE2)
T13 sequence (whole entry): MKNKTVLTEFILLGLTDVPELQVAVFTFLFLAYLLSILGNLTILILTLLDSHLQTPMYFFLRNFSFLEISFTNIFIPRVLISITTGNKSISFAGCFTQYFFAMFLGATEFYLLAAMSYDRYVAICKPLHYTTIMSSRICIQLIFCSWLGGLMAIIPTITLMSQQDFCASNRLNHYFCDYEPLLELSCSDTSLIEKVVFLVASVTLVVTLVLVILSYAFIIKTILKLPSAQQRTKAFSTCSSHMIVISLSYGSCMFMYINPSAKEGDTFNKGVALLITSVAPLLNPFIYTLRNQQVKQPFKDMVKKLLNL
How it was run: as §1

OR2AT4 (Homo sapiens) = molecular target: T14, OR2AT4 (Homo sapiens) (UniProt A6NND4)
T14 sequence (whole entry): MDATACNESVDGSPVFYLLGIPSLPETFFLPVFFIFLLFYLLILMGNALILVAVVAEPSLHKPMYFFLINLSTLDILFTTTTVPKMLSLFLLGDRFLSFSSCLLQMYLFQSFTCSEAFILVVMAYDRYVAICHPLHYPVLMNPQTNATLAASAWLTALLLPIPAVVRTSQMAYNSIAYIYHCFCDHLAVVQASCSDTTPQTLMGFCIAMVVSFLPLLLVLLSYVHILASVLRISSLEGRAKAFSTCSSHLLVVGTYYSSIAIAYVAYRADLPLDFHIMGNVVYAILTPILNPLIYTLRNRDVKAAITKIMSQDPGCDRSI
How it was run: as §1

OR2B11 (Homo sapiens) = molecular target: T15, OR2B11 (Homo sapiens) (UniProt Q5JQS5)
T15 sequence (whole entry): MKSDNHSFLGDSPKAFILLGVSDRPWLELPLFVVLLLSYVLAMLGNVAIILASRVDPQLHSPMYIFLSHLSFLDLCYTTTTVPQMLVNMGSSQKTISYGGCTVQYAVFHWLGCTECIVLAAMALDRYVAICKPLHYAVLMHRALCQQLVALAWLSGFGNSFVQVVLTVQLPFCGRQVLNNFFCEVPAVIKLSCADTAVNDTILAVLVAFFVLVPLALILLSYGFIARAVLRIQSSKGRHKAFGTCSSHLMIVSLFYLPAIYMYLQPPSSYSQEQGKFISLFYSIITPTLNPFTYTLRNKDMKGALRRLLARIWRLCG
How it was run: as §1

OR2B2 (Homo sapiens) = molecular target: T16, OR2B2 (Homo sapiens) (UniProt Q9GZK3)
T16 sequence (whole entry): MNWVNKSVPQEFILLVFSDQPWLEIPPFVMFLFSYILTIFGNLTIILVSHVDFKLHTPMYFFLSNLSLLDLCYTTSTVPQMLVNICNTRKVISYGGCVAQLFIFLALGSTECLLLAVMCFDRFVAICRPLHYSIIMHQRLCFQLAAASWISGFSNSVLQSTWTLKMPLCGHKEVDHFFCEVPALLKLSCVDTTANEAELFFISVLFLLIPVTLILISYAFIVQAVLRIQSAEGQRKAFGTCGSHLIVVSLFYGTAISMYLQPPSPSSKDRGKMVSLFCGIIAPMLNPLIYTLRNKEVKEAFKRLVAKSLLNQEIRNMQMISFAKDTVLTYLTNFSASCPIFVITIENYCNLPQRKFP
How it was run: as §1

Measured: odorant receptor agonist call

COc1ccc2[nH]cc(CCNC(C)=O)c2c1
inactive: OR2A7 (Homo sapiens)

CC(CO)CS (stereo not drawn)
inactive: all assays above

CCCO
inactive: OR2A7 (Homo sapiens)
